# ChEMBL document CHEMBL1126909, “Synthesis and pharmacological examination of benzofuran, indan, and tetralin analogues of 3,4-(methylenedioxy)amphetamine” (J Med Chem, 1993)
# Key:
# Type in all cases: functional
# Rattus norvegicus [1] = experiment: Number of animals tested to that of number of animals disrupted in 3 trained at 0.214 mg/kg; Number of animals tested=12
# Method in brief: (§1)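 Drug-discrimination rats were male Sprague-Dawley, 175–200 g, kept at about 80% of free-feeding weight. They were trained against saline on (S)-1c·HCl 1.75 mg/kg, 3·HCl 1.71 mg/kg or (S)-amphetamine sulfate 1 mg/kg. Test drug was given ip in 0.9% saline at 1 mL/kg, 30 min before sessions run under extinction. A session ended at 50 presses on one lever; failing 50 presses within 5 min was scored as disrupted.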
# Rattus norvegicus [2] = experiment: Percentage of nondisrupted animals selecting drug liver in S-1c trained at 0.215 mg/kg; SDL
# Method in brief: (§2)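 Rats and training are as above: male Sprague-Dawley, food-restricted, with training doses per drug group. Test drug was given ip in saline 30 min before extinction sessions. %SDL is the share of nondisrupted rats reaching 50 presses on the drug lever. A rat not completing 50 presses in 5 min was scored as disrupted.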
# Rattus norvegicus [3] = experiment: Percentage of nondisrupted animals selecting drug liver in 3 trained at 0.429 mg/kg; SDL; method in brief: as §2
# Rattus norvegicus [4] = experiment: Number of animals tested to that of number of animals disrupted in S-1c trained at 0.857 mg/kg; Number of animals tested=11; method in brief: as §1
# Rattus norvegicus [5] = experiment: Number of animals tested to that of number of animals disrupted in S-1c trained at 0.429 mg/kg; Number of animals tested=10; method in brief: as §1
# Rattus norvegicus [6] = experiment: Number of animals tested to that of number of animals disrupted in 3 trained at 0.643 mg/kg; Number of animals tested=12; method in brief: as §1
# Rattus norvegicus [7] = experiment: Percentage of nondisrupted animals selecting drug liver in 3 trained at 0.857 mg/kg; SDL; method in brief: as §2
# Rattus norvegicus [8] = experiment: Percentage of nondisrupted animals selecting drug liver in S-1c trained at 0.108 mg/kg; SDL; method in brief: as §2
# Rattus norvegicus [9] = experiment: Percentage of nondisrupted animals selecting drug liver in 3 trained at 0.214 mg/kg; SDL; method in brief: as §2
# Rattus norvegicus [10] = experiment: Number of animals tested to that of number of animals disrupted in S-1c trained at 0.215 mg/kg; Number of animals tested=10; method in brief: as §1
# Rattus norvegicus [11] = experiment: Number of animals tested to that of number of animals disrupted in 3 trained at 0.108 mg/kg; Number of animals tested=8; method in brief: as §1
# Rattus norvegicus [12] = experiment: Number of animals tested to that of number of animals disrupted in 3 trained at 0.429 mg/kg; Number of animals tested=12; method in brief: as §1
# Rattus norvegicus [13] = experiment: Number of animals tested to that of number of animals disrupted in 3 trained at 1.286 mg/kg; Number of animals tested=8; method in brief: as §1
# Rattus norvegicus [14] = experiment: Number of animals tested to that of number of animals disrupted in S-1c trained at 0.108 mg/kg; Number of animals tested=7; method in brief: as §1
# Rattus norvegicus [15] = experiment: Tested for drug-discrimination stimulus effect at 0.215 mg/kg in S-1c trained animals; 0.23-0.57
# Method in brief: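 Male Sprague-Dawley rats (175–200 g) held at about 80% of free-feeding weight were trained on two levers to tell (S)-1c·HCl 1.75 mg/kg from saline. Test drugs were given in 0.9% saline, ip, 30 min before sessions run under extinction. A session ended at 50 presses on one lever, or was scored disrupted if not done within 5 min. %SDL counts nondisrupted rats. ED50 and 95% CI were derived by Litchfield–Wilcoxon.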
# Rattus norvegicus [16] = species: Rattus norvegicus; experiment: Inhibitory concentration against [3H]- 5-HT uptake in crude rat synaptosomes; settings: Brain
# Method in brief: (§3)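 Crude synaptosomes from male Sprague-Dawley rat tissue homogenised in ice-cold isotonic sucrose. Preincubated 5 min at 37 °C under aeration with pargyline (final 100 μM), then chilled. Tritiated transmitter added at 10 nM final and uptake run 5 min at 37 °C. Catecholamine buffer had 0.06 mM ascorbate. Filtered and counted by scintillation. 9–10 concentrations in triplicate, 3–4 experiments, four-parameter logistic fit for IC50 ± SEM.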
# Rattus norvegicus [17] = species: Rattus norvegicus; experiment: Inhibitory concentration against [3H]- DA uptake in crude rat synaptosomes; settings: Brain; method in brief: as §3
# Rattus norvegicus [18] = species: Rattus norvegicus; experiment: Inhibitory concentration against [3H]- NE uptake in crude rat synaptosomes; settings: Brain; method in brief: as §3
# Rattus norvegicus [19] = experiment: Percentage of nondisrupted animals selecting drug liver in S-1c trained at 0.643 mg/kg; SDL
# Rattus norvegicus [20] = experiment: Percentage of nondisrupted animals selecting drug liver in 3 trained at 0.643 mg/kg; SDL; method in brief: as §2
# Rattus norvegicus [21] = experiment: Percentage of nondisrupted animals selecting drug liver in S-1c trained at 0.857 mg/kg; SDL
# Rattus norvegicus [22] = experiment: Percentage of nondisrupted animals selecting drug liver in 3 trained at 1.286 mg/kg; SDL; method in brief: as §2
# Rattus norvegicus [23] = experiment: Number of animals tested to that of number of animals disrupted in 3 trained at 0.857 mg/kg; Number of animals tested=12; method in brief: as §1
# Rattus norvegicus [24] = experiment: Percentage of nondisrupted animals selecting drug liver in S-1c trained at 0.429 mg/kg; SDL
# Rattus norvegicus [25] = experiment: Number of animals tested to that of number of animals disrupted in S-1c trained at 0.643 mg/kg; Number of animals tested=12
# Rattus norvegicus [26] = experiment: Percentage of nondisrupted animals selecting drug liver in 3 trained at 0.108 mg/kg; SDL; method in brief: as §2
# Rattus norvegicus [27] = species: Rattus norvegicus; experiment: Tested for drug-discrimination stimulus effect in 3-trained rats
structure (smiles),measurement,setting,value
CC(N)Cc1ccc2c(c1)OCC2 (stereo not given),Activity,Rattus norvegicus [1],6
same,SDL,Rattus norvegicus [2],14%
same,SDL,Rattus norvegicus [3],83%
same,Activity,Rattus norvegicus [4],5
same,Activity,Rattus norvegicus [5],3
same,Activity,Rattus norvegicus [6],5
same,SDL,Rattus norvegicus [7],90%
same,SDL,Rattus norvegicus [8],0%
same,SDL,Rattus norvegicus [9],17%
same,Activity,Rattus norvegicus [10],3
same,Activity,Rattus norvegicus [11],6
same,Activity,Rattus norvegicus [12],6
same,Activity,Rattus norvegicus [13],6
same,Activity,Rattus norvegicus [14],2
same,ED50,Rattus norvegicus [15],0.4 mg/kg
same,IC50,Rattus norvegicus [16],0.322 µM
same,IC50,Rattus norvegicus [17],2 µM
same,IC50,Rattus norvegicus [18],0.98 µM
same,SDL,Rattus norvegicus [19],88%
same,SDL,Rattus norvegicus [20],100%
same,SDL,Rattus norvegicus [21],100%
same,SDL,Rattus norvegicus [22],100%
same,Activity,Rattus norvegicus [23],2
same,SDL,Rattus norvegicus [24],57%
same,Activity,Rattus norvegicus [25],4
same,SDL,Rattus norvegicus [26],0%
COc1cc2c(cc1C)CC(N)C2 (stereo not given),ED50,Rattus norvegicus [27],0.56 mg/kg
CC(N)Cc1ccc2c(c1)CCCC2 (stereo not given),IC50,Rattus norvegicus [16],0.121 µM
same,IC50,Rattus norvegicus [17],6.44 µM
same,IC50,Rattus norvegicus [18],3.37 µM
